From ChEMBL document CHEMBL4689842, “EUbOPEN Chemogenomics Library wave 1” (2021)

System: Fibroblast
Assay: Multiplex assay against human fibroblast
Assay type: toxicity, cell-based
Outline: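 Compound was added to live cells that had been stained at seeding with Hoechst33342, BioTracker Green Microtubule Cytoskeleton Dye, MitoTracker Red and Annexin V Alexa Fluor 680, and imaging followed on a CQ1 microscope at 37°C and 5% CO2. CellPathfinder machine-learning gating divided cells into Hoechst high-intensity objects or normal cells, normal cells into healthy, pyknosed or fragmented nuclei, and pyknosed cells into mitotic or apoptotic. Tubulin, mitochondrial-mass and membrane-permeability phenotypes are per cents of healthy-nucleus cells.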

[1] = 12 h, 1 µM, compound concentration 1 uM, replicate 1
[2] = 12 h, 1 µM, compound concentration 1 uM, replicate 2
[3] = 12 h, 10 µM, compound concentration 10 uM, replicate 1
[4] = 12 h, 10 µM, compound concentration 10 uM, replicate 2
[5] = 24 h, 1 µM, compound concentration 1 uM, replicate 1
[6] = 24 h, 1 µM, compound concentration 1 uM, replicate 2
[7] = 24 h, 10 µM, compound concentration 10 uM, replicate 1
[8] = 24 h, 10 µM, compound concentration 10 uM, replicate 2
[9] = 48 h, 1 µM, compound concentration 1 uM, replicate 1
[10] = 48 h, 1 µM, compound concentration 1 uM, replicate 2
[11] = 48 h, 10 µM, compound concentration 10 uM, replicate 1
[12] = 48 h, 10 µM, compound concentration 10 uM, replicate 2

O=C(Nc1ccc(Cl)cc1)Nc1cccc(-c2cccc(N3CCCC3)n2)c1
Population Apoptotic (%) [1]: 45% | Population Fragmented Nuclei (%) [1]: 32% | Population Healthy Nuclei (%) [1]: 41% | Population Hoechst High Intensity Objects (%) [1]: 18% | Population Membrane Permeable-Phenotype (%) [1]: 43% | Population Mitochondria Different-Phenotype (%) [1]: 5% | Population Mitotic Cells (%) [1]: 54% | Population Normal (%) [1]: 81% | Population Pyknosed Nuclei (%) [1]: 26% | Population Tubulin-Different-Phenotype (%) [1]: 35% | Total Cell Count [1]: 110 | Population Apoptotic (%) [2]: 25% | Population Fragmented Nuclei (%) [2]: 17% | Population Healthy Nuclei (%) [2]: 76% | Population Hoechst High Intensity Objects (%) [2]: 7% | Population Membrane Permeable-Phenotype (%) [2]: 10% | Population Mitochondria Different-Phenotype (%) [2]: 8% | Population Mitotic Cells (%) [2]: 75% | Population Normal (%) [2]: 92% | Population Pyknosed Nuclei (%) [2]: 6% | Population Tubulin-Different-Phenotype (%) [2]: 12% | Total Cell Count [2]: 83 | Population Apoptotic (%) [3]: 66% | Population Fragmented Nuclei (%) [3]: 21% | Population Healthy Nuclei (%) [3]: 23% | Population Hoechst High Intensity Objects (%) [3]: 35% | Population Membrane Permeable-Phenotype (%) [3]: 40% | Population Mitochondria Different-Phenotype (%) [3]: 0% | Population Mitotic Cells (%) [3]: 34% | Population Normal (%) [3]: 64% | Population Pyknosed Nuclei (%) [3]: 54% | Population Tubulin-Different-Phenotype (%) [3]: 54% | Total Cell Count [3]: 142 | Population Apoptotic (%) [4]: 72% | Population Fragmented Nuclei (%) [4]: 3% | Population Healthy Nuclei (%) [4]: 78% | Population Hoechst High Intensity Objects (%) [4]: 7% | Population Membrane Permeable-Phenotype (%) [4]: 69% | Population Mitochondria Different-Phenotype (%) [4]: 7% | Population Mitotic Cells (%) [4]: 27% | Population Normal (%) [4]: 92% | Population Pyknosed Nuclei (%) [4]: 17% | Population Tubulin-Different-Phenotype (%) [4]: 74% | Total Cell Count [4]: 69 | Population Apoptotic (%) [5]: 50% | Population Fragmented Nuclei (%) [5]: 31% | Population Healthy Nuclei (%) [5]: 52% | Population Hoechst High Intensity Objects (%) [5]: 13% | Population Membrane Permeable-Phenotype (%) [5]: 23% | Population Mitochondria Different-Phenotype (%) [5]: 0% | Population Mitotic Cells (%) [5]: 50% | Population Normal (%) [5]: 86% | Population Pyknosed Nuclei (%) [5]: 15% | Population Tubulin-Different-Phenotype (%) [5]: 42% | Total Cell Count [5]: 103 | Population Apoptotic (%) [6]: 20% | Population Fragmented Nuclei (%) [6]: 18% | Population Healthy Nuclei (%) [6]: 75% | Population Hoechst High Intensity Objects (%) [6]: 6% | Population Membrane Permeable-Phenotype (%) [6]: 7% | Population Mitochondria Different-Phenotype (%) [6]: 3% | Population Mitotic Cells (%) [6]: 80% | Population Normal (%) [6]: 93% | Population Pyknosed Nuclei (%) [6]: 6% | Population Tubulin-Different-Phenotype (%) [6]: 12% | Total Cell Count [6]: 94 | Population Apoptotic (%) [7]: 91% | Population Fragmented Nuclei (%) [7]: 17% | Population Healthy Nuclei (%) [7]: 24% | Population Hoechst High Intensity Objects (%) [7]: 31% | Population Membrane Permeable-Phenotype (%) [7]: 45% | Population Mitochondria Different-Phenotype (%) [7]: 33% | Population Mitotic Cells (%) [7]: 8% | Population Normal (%) [7]: 68% | Population Pyknosed Nuclei (%) [7]: 58% | Population Tubulin-Different-Phenotype (%) [7]: 50% | Total Cell Count [7]: 145 | Population Apoptotic (%) [8]: 72% | Population Fragmented Nuclei (%) [8]: 13% | Population Healthy Nuclei (%) [8]: 54% | Population Hoechst High Intensity Objects (%) [8]: 25% | Population Membrane Permeable-Phenotype (%) [8]: 46% | Population Mitochondria Different-Phenotype (%) [8]: 15% | Population Mitotic Cells (%) [8]: 27% | Population Normal (%) [8]: 74% | Population Pyknosed Nuclei (%) [8]: 31% | Population Tubulin-Different-Phenotype (%) [8]: 46% | Total Cell Count [8]: 81 | Population Apoptotic (%) [9]: 55% | Population Fragmented Nuclei (%) [9]: 40% | Population Healthy Nuclei (%) [9]: 51% | Population Hoechst High Intensity Objects (%) [9]: 14% | Population Membrane Permeable-Phenotype (%) [9]: 33% | Population Mitochondria Different-Phenotype (%) [9]: 1% | Population Mitotic Cells (%) [9]: 44% | Population Normal (%) [9]: 85% | Population Pyknosed Nuclei (%) [9]: 7% | Population Tubulin-Different-Phenotype (%) [9]: 28% | Total Cell Count [9]: 135 | Population Apoptotic (%) [10]: 0% | Population Fragmented Nuclei (%) [10]: 28% | Population Healthy Nuclei (%) [10]: 70% | Population Hoechst High Intensity Objects (%) [10]: 12% | Population Membrane Permeable-Phenotype (%) [10]: 22% | Population Mitotic Cells (%) [10]: 100% | Population Normal (%) [10]: 87% | Population Pyknosed Nuclei (%) [10]: 1% | Population Tubulin-Different-Phenotype (%) [10]: 34% | Total Cell Count [10]: 107 | Population Apoptotic (%) [11]: 94% | Population Fragmented Nuclei (%) [11]: 19% | Population Healthy Nuclei (%) [11]: 17% | Population Hoechst High Intensity Objects (%) [11]: 45% | Population Membrane Permeable-Phenotype (%) [11]: 35% | Population Mitochondria Different-Phenotype (%) [11]: 28% | Population Mitotic Cells (%) [11]: 5% | Population Normal (%) [11]: 54% | Population Pyknosed Nuclei (%) [11]: 63% | Population Tubulin-Different-Phenotype (%) [11]: 50% | Total Cell Count [11]: 151 | Population Apoptotic (%) [12]: 95% | Population Fragmented Nuclei (%) [12]: 16% | Population Healthy Nuclei (%) [12]: 9% | Population Hoechst High Intensity Objects (%) [12]: 63% | Population Membrane Permeable-Phenotype (%) [12]: 27% | Population Mitochondria Different-Phenotype (%) [12]: 18% | Population Mitotic Cells (%) [12]: 4% | Population Normal (%) [12]: 36% | Population Pyknosed Nuclei (%) [12]: 73% | Population Tubulin-Different-Phenotype (%) [12]: 36% | Total Cell Count [12]: 325
